Results from different studies.
Each line is one published result; the experiments were not run side by side.
Target: Homeodomain-interacting protein kinase 3 (HIPK3, Homo sapiens, UniProt Q9H422)

Compound	read-out	technique	tested at	remaining binding [%]
COc1ncc2cc3ccccc3nc2c1C#N	cell-free assay	competition with immobilised ligand	5 µM	100
FC(F)(F)Oc1cccc(-c2cnc3ccc(-c4ccncc4)nn23)c1	cell-free assay	competition with immobilised ligand	5 µM	0.7
CC(=O)N1CCC(c2ccc(C(=O)NC3=NCCN3)cc2C(F)(F)F)CC1	cell-free assay	competition with immobilised ligand	1 µM	72
CCN1CCN(Cc2ccc(C(=O)Nc3ccc(C)c(Oc4ccc5c(c4)CC(=O)N5)c3)cc2C(F)(F)F)CC1	binding	competition with immobilised ligand	1 µM	100
C[C@H]1CCN(c2nccc(-c3cnn4ncccc34)n2)C1	binding	–	1 µM	61
O=C(NCCCN1CCOCC1)c1ccc(Nc2nccc(-c3cc4ccccc4s3)n2)cc1	binding	competition with immobilised ligand	1 µM	39
c1cnn2ncc(-c3ccnc(N4CCC45COC5)n3)c2c1	binding	–	1 µM	50
O=C(NCC1CCOCC1)c1n[nH]cc1NC(=O)c1c(F)cccc1F	binding	competition with immobilised ligand	1 µM	63
CN(CCCC(F)(F)F)c1nccc(-c2cnn3ncccc23)n1	binding	–	1 µM	88
Cn1nc(C(F)(F)F)cc1-c1cnc(N2CCc3cc(S(=O)(=O)Nc4c(F)cc(Cl)cc4F)cc(N4CCCC4=O)c32)nc1	cell-free assay	competition with immobilised ligand	1 µM	85
C[C@@H](c1ccc(-n2cnc3c(N)ncnc32)cc1)N1CCc2nn(C)c(Cc3ccccc3)c2C1=O	binding	competition with immobilised ligand	0.1 µM	64
O=C(c1ccc(Nc2ncc(Cl)c(-c3cc4ccccc4s3)n2)cc1)N1CCC(N2CCCC2)CC1	binding	competition with immobilised ligand	1 µM	1.8
O=C1NC(c2ccccn2)Sc2ccccc21 (stereo not shown)	cell-free assay	competition with immobilised ligand	1 µM	86
CN(c1nccc(-c2cnn3ncccc23)n1)C1CC1	binding	–	1 µM	100
O=C(N[C@H]1CCCCC/C=C\C2C[C@@]2(C(=O)O)NC(=O)[C@@H]2C[C@@H](Oc3ccncc3)CN2C1=O)OC1CCCC1 (stereo partly shown)	binding	competition with immobilised ligand	1 µM	100
N[C@H]1CCN(c2nccc(-c3cnn4ncccc34)n2)C1	binding	–	1 µM	91
CN(C)C(=O)Cn1cc(-c2nc(C3(c4ccc(-c5cnc(N)nc5)cc4)CC3)no2)cn1	cell-free assay	competition with immobilised ligand	1 µM	71
Cc1cnc(Nc2ccc(C(=O)N3CCC(N4CCCC4)CC3)cc2)nc1-c1cc2ccccc2s1	binding	competition with immobilised ligand	1 µM	3.1
CCC(=O)N[C@H]1CC[C@@H](C(=O)N(C)c2ccc(-c3nc4ccccc4o3)cc2)C1	cell-free assay	competition with immobilised ligand	1 µM	74
CNC(=O)[C@@H]1CC[C@@H](n2c(-c3ccc4cnccc4c3)nc3ccc(C(=O)NCc4cccc(C(N)=O)c4)cc32)C1	binding	competition with immobilised ligand	1 µM	100
O=C(NCc1ncc(C(F)(F)F)cc1Cl)c1ccc2c(c1)C1(CCS(=O)(=O)CC1)[C@@H](C1CC1)N2S(=O)(=O)c1ccc(F)cc1	cell-free assay	competition with immobilised ligand	1 µM	81
CC1CCCN1c1nccc(-c2cnn3ncccc23)n1 (stereo not shown)	binding	–	1 µM	100
